Measurements published in ChEMBL document CHEMBL4330096, “Discovery of potent and selective 5-azaindazole inhibitors of leucine-rich repeat kinase 2 (LRRK2) - Part 1” (Bioorg Med Chem Lett, 2019).

Experiments:
[1] = molecular target: T1, Serine/threonine-protein kinase BRSK2 (Homo sapiens) (UniProt Q8IWQ3); test: Inhibition of BRSK2 (unknown origin) at 1 uM relative to control
T1 sequence (whole entry): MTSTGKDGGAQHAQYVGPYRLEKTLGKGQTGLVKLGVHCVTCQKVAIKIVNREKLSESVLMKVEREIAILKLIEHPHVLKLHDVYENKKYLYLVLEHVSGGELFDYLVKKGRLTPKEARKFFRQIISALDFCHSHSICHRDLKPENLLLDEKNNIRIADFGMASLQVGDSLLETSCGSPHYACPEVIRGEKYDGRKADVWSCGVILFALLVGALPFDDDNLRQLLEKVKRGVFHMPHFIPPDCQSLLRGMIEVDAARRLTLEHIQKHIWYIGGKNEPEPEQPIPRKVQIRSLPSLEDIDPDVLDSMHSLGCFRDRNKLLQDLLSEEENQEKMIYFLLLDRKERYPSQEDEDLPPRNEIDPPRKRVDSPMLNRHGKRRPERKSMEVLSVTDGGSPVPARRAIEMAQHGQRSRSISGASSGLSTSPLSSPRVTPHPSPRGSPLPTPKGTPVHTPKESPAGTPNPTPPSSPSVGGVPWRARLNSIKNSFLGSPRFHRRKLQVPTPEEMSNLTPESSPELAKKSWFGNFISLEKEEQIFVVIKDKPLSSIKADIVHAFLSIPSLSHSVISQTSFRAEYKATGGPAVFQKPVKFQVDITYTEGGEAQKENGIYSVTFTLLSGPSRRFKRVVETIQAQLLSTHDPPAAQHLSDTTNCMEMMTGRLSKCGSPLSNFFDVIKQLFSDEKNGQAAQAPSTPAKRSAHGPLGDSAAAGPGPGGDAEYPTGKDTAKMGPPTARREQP
Procedure, shortened: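 Single-point screen of each compound against a panel of 59 protein kinases, at 1 or 10 μM. The panel data are also summarised as a rescaled geometric mean selectivity score.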

[2] = molecular target: Phosphorylase kinase (Homo sapiens) (UniProt P15735+P46020+P46019+Q93100+Q16816); test: Inhibition of PHK (unknown origin) at 1 uM relative to control; format: protein-complex assay
Procedure, shortened: (§1)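 Single-concentration screen of each compound against a 59-protein-kinase panel, run at 10 µM or 1 µM. Activity relative to control is shown as a heat map across the panel.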

[3] = molecular target: Serine/threonine-protein kinase Nek6 (Homo sapiens) (UniProt Q9HC98); test: Inhibition of NEK6 (unknown origin) at 1 uM relative to control; procedure, shortened: as §1
Serine/threonine-protein kinase Nek6 (Homo sapiens), sequence (Q9HC98 whole entry): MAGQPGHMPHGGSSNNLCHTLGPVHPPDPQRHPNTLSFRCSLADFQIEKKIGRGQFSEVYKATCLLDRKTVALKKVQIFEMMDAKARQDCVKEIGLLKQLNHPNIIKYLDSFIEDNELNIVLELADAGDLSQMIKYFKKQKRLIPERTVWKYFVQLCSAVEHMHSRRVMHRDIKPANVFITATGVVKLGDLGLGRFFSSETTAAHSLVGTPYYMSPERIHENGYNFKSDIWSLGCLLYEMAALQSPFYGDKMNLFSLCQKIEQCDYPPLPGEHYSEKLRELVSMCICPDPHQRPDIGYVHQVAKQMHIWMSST

[4] = molecular target: SRSF protein kinase 1 (Homo sapiens) (UniProt Q96SB4); test: Inhibition of SRPK1 (unknown origin) at 1 uM relative to control
SRSF protein kinase 1 (Homo sapiens), sequence (Q96SB4 whole entry): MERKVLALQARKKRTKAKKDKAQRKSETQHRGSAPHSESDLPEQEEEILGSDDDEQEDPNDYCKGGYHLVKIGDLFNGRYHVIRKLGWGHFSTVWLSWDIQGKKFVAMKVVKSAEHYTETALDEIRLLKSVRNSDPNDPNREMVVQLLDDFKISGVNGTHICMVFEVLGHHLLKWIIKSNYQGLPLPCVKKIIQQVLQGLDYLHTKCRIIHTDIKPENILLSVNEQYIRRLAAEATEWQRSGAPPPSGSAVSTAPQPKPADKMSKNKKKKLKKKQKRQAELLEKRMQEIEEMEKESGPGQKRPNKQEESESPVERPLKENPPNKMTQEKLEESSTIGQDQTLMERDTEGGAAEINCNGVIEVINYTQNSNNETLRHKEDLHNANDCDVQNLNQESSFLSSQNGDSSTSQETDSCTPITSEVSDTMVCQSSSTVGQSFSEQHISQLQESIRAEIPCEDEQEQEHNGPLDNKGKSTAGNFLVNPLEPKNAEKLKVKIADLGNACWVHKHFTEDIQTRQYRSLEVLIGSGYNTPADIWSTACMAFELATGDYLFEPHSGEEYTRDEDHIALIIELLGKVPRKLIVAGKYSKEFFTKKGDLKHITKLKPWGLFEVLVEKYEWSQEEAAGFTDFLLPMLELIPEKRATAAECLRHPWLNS
Procedure, shortened: (§2)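 Single-concentration screen across a panel of 59 protein kinases, with each compound tested at one fixed concentration. The read-out is residual kinase activity relative to control. Panel results are also condensed into a rescaled geometric mean (RGM) selectivity score.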

[5] = molecular target: T2, Protein kinase C zeta type (Homo sapiens) (UniProt Q05513); test: Inhibition of PKCz (unknown origin) at 1 uM relative to control; procedure, shortened: as §1
T2 sequence (whole entry): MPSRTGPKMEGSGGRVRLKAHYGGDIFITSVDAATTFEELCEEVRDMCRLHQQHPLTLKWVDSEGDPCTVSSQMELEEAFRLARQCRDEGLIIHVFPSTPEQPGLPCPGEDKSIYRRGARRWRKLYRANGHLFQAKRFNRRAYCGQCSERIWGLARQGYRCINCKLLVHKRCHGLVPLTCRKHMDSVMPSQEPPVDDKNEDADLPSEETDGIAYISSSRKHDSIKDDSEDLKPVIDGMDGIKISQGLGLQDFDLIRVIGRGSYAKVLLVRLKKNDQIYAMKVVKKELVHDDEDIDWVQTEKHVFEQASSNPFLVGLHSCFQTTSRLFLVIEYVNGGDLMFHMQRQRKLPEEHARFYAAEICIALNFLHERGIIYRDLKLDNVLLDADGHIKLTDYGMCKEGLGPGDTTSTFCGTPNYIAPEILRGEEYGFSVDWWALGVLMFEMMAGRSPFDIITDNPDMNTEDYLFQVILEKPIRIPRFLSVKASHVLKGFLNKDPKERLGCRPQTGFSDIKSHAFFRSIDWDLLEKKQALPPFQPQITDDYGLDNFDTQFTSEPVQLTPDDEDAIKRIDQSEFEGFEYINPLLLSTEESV

[6] = molecular target: T3, Serine/threonine-protein kinase Sgk1 (Homo sapiens) (UniProt O00141); test: Inhibition of SGK1 (unknown origin) at 1 uM relative to control; procedure, shortened: as §2
T3 sequence (whole entry): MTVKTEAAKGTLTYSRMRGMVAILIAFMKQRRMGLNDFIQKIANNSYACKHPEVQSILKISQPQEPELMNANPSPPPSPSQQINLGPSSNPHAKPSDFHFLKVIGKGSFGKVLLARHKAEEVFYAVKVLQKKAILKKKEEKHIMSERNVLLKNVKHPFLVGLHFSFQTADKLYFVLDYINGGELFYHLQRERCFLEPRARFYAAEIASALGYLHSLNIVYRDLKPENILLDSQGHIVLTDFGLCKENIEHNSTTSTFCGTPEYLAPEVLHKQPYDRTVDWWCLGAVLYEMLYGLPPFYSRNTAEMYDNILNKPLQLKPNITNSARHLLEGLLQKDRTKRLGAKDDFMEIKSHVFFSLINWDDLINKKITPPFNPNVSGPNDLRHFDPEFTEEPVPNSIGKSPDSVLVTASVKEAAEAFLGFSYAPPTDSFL

[7] = molecular target: MAP kinase-interacting serine/threonine-protein kinase 1 (Homo sapiens) (UniProt Q9BUB5); test: Inhibition of MNK1 (unknown origin) at 1 uM relative to control; procedure, shortened: as §1
MAP kinase-interacting serine/threonine-protein kinase 1 (Homo sapiens), sequence (Q9BUB5 whole entry, looked up): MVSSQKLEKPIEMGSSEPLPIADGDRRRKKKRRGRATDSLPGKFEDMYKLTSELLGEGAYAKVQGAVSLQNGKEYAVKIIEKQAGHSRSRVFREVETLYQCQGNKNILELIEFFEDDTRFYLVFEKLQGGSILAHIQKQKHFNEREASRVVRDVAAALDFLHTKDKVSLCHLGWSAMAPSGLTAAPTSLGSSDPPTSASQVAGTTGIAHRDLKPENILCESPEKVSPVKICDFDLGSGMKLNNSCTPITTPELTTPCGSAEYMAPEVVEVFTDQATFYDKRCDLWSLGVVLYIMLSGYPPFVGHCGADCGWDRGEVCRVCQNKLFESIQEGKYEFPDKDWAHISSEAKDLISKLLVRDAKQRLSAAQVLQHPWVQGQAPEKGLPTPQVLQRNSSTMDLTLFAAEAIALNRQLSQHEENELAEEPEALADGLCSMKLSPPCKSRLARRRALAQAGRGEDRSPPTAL

[8] = molecular target: MAP kinase-interacting serine/threonine-protein kinase 2 (Homo sapiens) (UniProt Q9HBH9); test: Inhibition of MNK2 (unknown origin) at 1 uM relative to control; procedure, shortened: as §1
MAP kinase-interacting serine/threonine-protein kinase 2 (Homo sapiens), sequence (Q9HBH9 whole entry, looked up): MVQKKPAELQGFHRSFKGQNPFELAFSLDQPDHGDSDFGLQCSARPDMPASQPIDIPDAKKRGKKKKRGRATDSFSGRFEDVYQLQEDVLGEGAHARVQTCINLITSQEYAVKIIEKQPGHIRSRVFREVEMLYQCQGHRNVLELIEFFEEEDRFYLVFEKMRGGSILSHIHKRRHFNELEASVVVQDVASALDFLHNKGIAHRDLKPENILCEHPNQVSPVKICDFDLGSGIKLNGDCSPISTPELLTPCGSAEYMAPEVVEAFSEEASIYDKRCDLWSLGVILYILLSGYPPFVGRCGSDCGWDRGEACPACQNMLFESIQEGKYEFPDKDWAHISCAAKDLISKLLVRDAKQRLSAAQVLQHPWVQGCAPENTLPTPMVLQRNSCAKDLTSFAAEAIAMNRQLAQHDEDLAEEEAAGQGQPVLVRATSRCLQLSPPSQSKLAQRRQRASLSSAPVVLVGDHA

| Structure (SMILES) | inhibition [1] | inhibition [2] | inhibition [3] | inhibition [4] | inhibition [5] | inhibition [6] | inhibition [7] | inhibition [8] |
| --- | --- | --- | --- | --- | --- | --- | --- | --- |
| c1cc(-c2n[nH]c3ccnc(OC4CCOCC4)c23)cc(N2CCOCC2)n1 | 0% | 15% | 0% | 0% | 1% | 0% | 2% | 13% |
| CC(C)n1cc(-c2n[nH]c3ccnc(OC4CCOCC4)c23)cn1 | 19% | 41% | 0% | 0% | 14% | 12% | 0% | 5% |
